Experimental findings from ChEMBL document CHEMBL4616666, “Discovery of SHP2-D26 as a First, Potent, and Effective PROTAC Degrader of SHP2 Protein” (J Med Chem, 2020) are described below.

The source made the active and inactive calls. The calls are words filed in the database; no cut-off is given here.

A word on the DC50: it is the concentration giving 50% degradation. As usually defined, the inhibition is the drop in the measured response relative to a control, in per cent. One may read the IC50 as the concentration at which inhibition is half-maximal.

Series [1] deals with T1, von Hippel-Lindau disease tumor suppressor/Tyrosine-protein phosphatase non-receptor type 11 (Homo sapiens, UniProt Q06124+P40337). In words: Protac activity at VHL1/SHP2 in human KYSE520 cells assessed as induction of SHP2 degradation at 0.1 uM measured after 6 hrs by Western blot analysis relative to control. The series is classed as cell-based. In short, it runs like this: (§1)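 KYSE520 cells in RPMI 1640 + 10% FBS, 37 °C, 5% CO2, were exposed to degrader for 6 h. SHP2 was measured by Western blot and densitometry, with background-subtracted band normalized to net GAPDH band. Values are the average of three independent experiments.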
Background: In western blotting, separated proteins are transferred to a membrane and probed.
Target sequence in this assay (P40337 whole entry partner, one chain of several): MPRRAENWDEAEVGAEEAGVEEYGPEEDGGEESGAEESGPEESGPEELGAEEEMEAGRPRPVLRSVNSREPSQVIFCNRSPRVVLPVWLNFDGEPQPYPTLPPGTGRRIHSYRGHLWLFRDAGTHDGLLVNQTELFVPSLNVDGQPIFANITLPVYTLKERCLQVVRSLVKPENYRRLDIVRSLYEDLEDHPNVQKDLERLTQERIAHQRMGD

The target in series [2] is T1, von Hippel-Lindau disease tumor suppressor/Tyrosine-protein phosphatase non-receptor type 11. In words: Protac activity at VHL1/SHP2 in human KYSE520 cells assessed as induction of SHP2 degradation at 1 uM measured after 6 hrs by Western blot analysis relative to control. The format is cell-based. In short, it runs like this:
as §1
Target sequence in this assay (P40337 whole entry partner, one chain of several): as above

For series [3] the target is unchanged. In words: Protac activity at VHL1/SHP2 in human MV4-11 cells assessed as induction of SHP2 degradation at 0.1 uM measured after 24 hrs by Western blot analysis relative to control. The format is cell-based. The gist of the method: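 MV4;11 cells in IMDM + 10% FBS were exposed to degrader for 24 h. SHP2 was quantified by Western blot densitometry, with background-subtracted band divided by net GAPDH loading-control band. Average of three independent experiments.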
Target sequence in this assay (P40337 whole entry partner, one chain of several): as above

Series [4] in a line: Aqueous solubility of the compound. The format is physicochemical. The note with it: buffer.
For series [5], the target named is T1, von Hippel-Lindau disease tumor suppressor/Tyrosine-protein phosphatase non-receptor type 11. In words: Protac activity at VHL1/SHP2 in human KYSE520 cells assessed as induction of SHP2 degradation measured after 12 hrs by Western blot analysis. The format is cell-based. In short, it runs like this:
(§2)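 Dose–response: KYSE520 (RPMI 1640) or MV4;11 (IMDM) cells, with 10% FBS, were treated across a concentration range for 12 h. SHP2 was measured by Western blot and densitometry, normalized to GAPDH band density.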

For series [6] the target is unchanged. In words: Protac activity at VHL1/SHP2 in human MV4-11 cells assessed as induction of SHP2 degradation measured after 12 hrs by Western blot analysis. The format is cell-based. The gist of the method:
as §2

Series [7] shares this target. In words: Protac activity at VHL1/SHP2 in human KYSE520 cells assessed as induction of SHP2 degradation at 100 nM measured within 4 hrs by Western blot analysis. The series is classed as cell-based. In short, it runs like this: (§3)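 Kinetics: cells were seeded overnight in 6-well plates, then given degrader at 100 nM for 2, 4, 8, 12 and 24 h. Harvested cells were lysed in RIPA with protease/phosphatase inhibitors and SHP2 was read by Western blot against GAPDH loading control. KYSE520 were grown in RPMI 1640 and MV4;11 in IMDM, both with 10% FBS.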
Target sequence in this assay (P40337 whole entry partner, one chain of several): as above

The target is the same in series [8]. In words: Protac activity at VHL1/SHP2 in human KYSE520 cells assessed as induction of SHP2 degradation at 100 nM measured after 8 hrs by Western blot analysis relative to control. The series is classed as cell-based. The gist of the method:
as §3
Target sequence in this assay (P40337 whole entry partner, one chain of several): as above

For series [9] the target is unchanged. In words: Protac activity at VHL1/SHP2 in human MV4-11 cells assessed as induction of SHP2 degradation at 100 nM measured after 4 to 8 hrs by Western blot analysis. The format is cell-based. In short, it runs like this:
as §3
Target sequence in this assay (P40337 whole entry partner, one chain of several): as above

Series [10] has the same target. In words: Protac activity at VHL1/SHP2 in human KYSE520 cells assessed as induction of SHP2 degradation at 0.1 uM measured after 3 hrs in presence of VHL-1 ligand by Western blot analysis. The series is classed as cell-based. In short, it runs like this:
(§4)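 KYSE520 cells in RPMI 1640 + 10% FBS were pretreated 1 h with VHL-1 ligand (10 μM), SHP2 inhibitor (10 μM), MLN4924 (0.5 μM) or MG132, then given degrader at 0.1 μM for 3 h. Cells were lysed in RIPA with protease/phosphatase inhibitors and run on 4–12% SDS–PAGE/PVDF Western blot for SHP2, with GAPDH as loading control.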

Series [11] has the same target. In words: Protac activity at VHL1/SHP2 in human KYSE520 cells assessed as induction of SHP2 degradation at 0.1 uM measured after 3 hrs in presence of SHP2 inhibitor by Western blot analysis. The format is cell-based. The gist of the method: as §4
For series [12] the target is unchanged. In words: Protac activity at VHL1/SHP2 in human KYSE520 cells assessed as induction of SHP2 degradation at 0.1 uM measured after 3 hrs in presence of E1 inhibitor MLN4924 by Western blot analysis. The format is cell-based. The gist of the method: as §4
The target is the same in series [13]. In words: Protac activity at VHL1/SHP2 in human KYSE520 cells assessed as induction of SHP2 degradation at 0.1 uM measured after 3 hrs in presence of proteasome inhibitor MG132 by Western blot analysis. The format is cell-based. In short, it runs like this:
as §4

Series [14] shares this target. In words: Protac activity at VHL1/SHP2 in human KYSE520 cells assessed as reduction in ERK phosphorylation measured after 48 hrs by Western blot analysis. The series is classed as cell-based.
Series [15] shares this target. In words: Protac activity at VHL1/SHP2 in human MV4-11 cells assessed as reduction in ERK phosphorylation measured after 48 hrs by Western blot analysis. The series is classed as cell-based.
Series [16] shares this target. In words: Protac activity at VHL1/SHP2 in human KYSE520 cells assessed as reduction in ERK phosphorylation at 100 nM measured after 48 hrs by Western blot analysis. The series is classed as cell-based.
Series [17] has the same target. In words: Protac activity at VHL1/SHP2 in human MV4-11 cells assessed as reduction in ERK phosphorylation at 100 nM measured after 48 hrs by Western blot analysis relative to control. More on the design: scale not given: the % may be the effect or the level left. The format is cell-based.
Series [18] concerns the target T2, Tyrosine-protein phosphatase non-receptor type 11 (Homo sapiens) (UniProt Q06124).
T2 sequence (whole entry): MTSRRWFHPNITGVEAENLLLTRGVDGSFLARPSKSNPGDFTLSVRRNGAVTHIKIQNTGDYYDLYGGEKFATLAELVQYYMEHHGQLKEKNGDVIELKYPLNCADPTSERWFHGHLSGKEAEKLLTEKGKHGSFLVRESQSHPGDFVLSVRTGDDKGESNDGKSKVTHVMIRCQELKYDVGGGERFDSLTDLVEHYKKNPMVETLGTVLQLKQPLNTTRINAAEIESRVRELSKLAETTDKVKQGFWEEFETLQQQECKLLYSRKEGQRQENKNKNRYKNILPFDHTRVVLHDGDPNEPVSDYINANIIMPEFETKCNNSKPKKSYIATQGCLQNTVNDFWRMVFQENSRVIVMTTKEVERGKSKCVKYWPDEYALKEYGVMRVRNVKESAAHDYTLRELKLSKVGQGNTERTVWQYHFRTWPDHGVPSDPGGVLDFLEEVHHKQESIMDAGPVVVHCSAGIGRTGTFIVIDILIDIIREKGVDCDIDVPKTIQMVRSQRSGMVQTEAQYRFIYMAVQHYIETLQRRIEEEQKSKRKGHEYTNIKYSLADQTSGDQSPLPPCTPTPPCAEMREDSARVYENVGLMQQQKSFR
In words: Inhibition of SHP2 in human MV4-11 cells assessed as reduction in ERK phosphorylation at >3000 nM measured after 48 hrs by Western blot analysis relative to control. The series is classed as cell-based.

Series [19] concerns KYSE-520 cell line. In words: Growth inhibition of human KYSE520 cells measured after 4 days by WST8 assay. Conditions: KYSE-520, 96 h. Background: Formazan colour is commonly taken as a measure of viable cells.
The test system of series [20] is MV4-11. In words: Growth inhibition of human MV4-11 cells measured after 4 days by WST8 assay. The note with it: MV4-11, 96 h.
Series [21] deals with KYSE-520 cell line. In words: Potency index, ratio of SHP099 IC50 to test compound IC50 for growth inhibition of human KYSE520 cells. The format is functional.
For series [22], the system named is MV4-11. In words: Potency index, ratio of SHP099 IC50 to test compound IC50 for growth inhibition of human MV4-11 cells. The format is functional.

On to `Cc1ncsc1-c1ccc([C@H](C)NC(=O)[C@@H]2C[C@@H](O)CN2C(=O)[C@@H](NC(=O)CCCCCCCCN2CCN(C(=O)CCC(=O)Nc3cccc(Sc4ncc(N5CCC(C)(N)CC5)nc4N)c3Cl)CC2)C(C)(C)C)cc1` (single isomer, unassigned), for which the Activity in [1] is greater than 95%; in series [2] it was greater than 95%; in series [3], greater than 95%; in series [5], “Dose-dependent effect”; in [6] it was “Dose-dependent effect”; in [8], 100%. Also, the Activity result in series [14] is “Dose-dependent effect”; in series [15] it was “Dose-dependent effect”; in series [17], 100%. Also, the solubility entry in series [4] is recorded as “Soluble”. Further, the DC50 was determined as 6 nM in [5] and 2.6 nM in series [6]. In addition, the outcome in series [7], in series [9] and in series [16] was Active. The result in series [10], in series [11], in series [12] and in series [13] was inactive. Also, the inhibition in series [18] worked out at 100%. For the same compound, the results for the IC50 in [19] and in series [20] were 660 nM and 9.9 nM, respectively. Further, the figures for the “Ratio IC50” value in series [21] and in series [22] were 28 and 100, respectively.
